Measurements from publication PMC3620022 (Molecular cancer therapeutics, 2012).
Changes are numbered by the printed parent chain. Where “and” joins values, the source holds several entries; their conditions need not be identical. Equal values may be shown once.

Key:
[1] = target: T1, recombinant GAC (residues 128-603) (Mus musculus, UniProt D3Z7P3); experiment: Recombinant GAC two-step glutaminase assay; assay type: biochemical; settings: for inhibition of phosphate-activated enzyme: GAC activated by inorganic phosphate before inhibitor
T1 sequence (D3Z7P3 128-603 isoform D3Z7P3-2): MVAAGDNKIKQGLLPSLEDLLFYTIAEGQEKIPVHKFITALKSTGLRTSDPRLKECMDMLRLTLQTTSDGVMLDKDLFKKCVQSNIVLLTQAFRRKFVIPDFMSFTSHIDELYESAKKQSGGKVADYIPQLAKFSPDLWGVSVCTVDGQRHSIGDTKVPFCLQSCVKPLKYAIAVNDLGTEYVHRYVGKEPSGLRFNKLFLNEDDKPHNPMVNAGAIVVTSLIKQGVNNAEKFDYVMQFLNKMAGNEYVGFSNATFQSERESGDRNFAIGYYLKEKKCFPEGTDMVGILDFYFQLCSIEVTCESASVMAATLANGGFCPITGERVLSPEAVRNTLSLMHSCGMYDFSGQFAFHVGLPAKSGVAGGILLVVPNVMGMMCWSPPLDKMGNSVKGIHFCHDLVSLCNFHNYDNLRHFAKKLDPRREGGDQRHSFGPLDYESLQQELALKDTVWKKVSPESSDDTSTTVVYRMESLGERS

[2] = test system: MDA-MB-231 cells; experiment: MDA-MB-231 cell proliferation assay; assay type: cell-based, human
[3] = target: T2, F532L GAC mutant (Mus musculus, UniProt D3Z7P3, F532L); experiment: Recombinant protein assay with F532L GAC mutant; assay type: biochemical; settings: concentrations up to 50 μM
T2 sequence (D3Z7P3 72-603 isoform D3Z7P3-2 F532L): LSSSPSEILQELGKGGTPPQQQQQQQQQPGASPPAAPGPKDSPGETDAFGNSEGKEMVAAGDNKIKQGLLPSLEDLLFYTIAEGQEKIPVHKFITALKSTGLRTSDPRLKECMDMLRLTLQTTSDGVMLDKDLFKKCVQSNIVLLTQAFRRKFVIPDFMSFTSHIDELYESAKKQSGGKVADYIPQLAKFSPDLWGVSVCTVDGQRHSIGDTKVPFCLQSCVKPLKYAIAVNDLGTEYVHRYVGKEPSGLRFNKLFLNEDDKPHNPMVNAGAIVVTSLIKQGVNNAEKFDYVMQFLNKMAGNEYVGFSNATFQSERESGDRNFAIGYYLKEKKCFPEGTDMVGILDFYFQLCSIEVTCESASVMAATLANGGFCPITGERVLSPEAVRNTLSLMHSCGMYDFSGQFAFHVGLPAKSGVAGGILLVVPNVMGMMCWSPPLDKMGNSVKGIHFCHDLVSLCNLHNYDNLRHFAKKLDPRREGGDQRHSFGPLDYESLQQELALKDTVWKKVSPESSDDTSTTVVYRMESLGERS
In short: (§1)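 Mouse GAC residues 72-603 in pET28a, wild type or site-directed mutant. Inhibitor in DMSO mixed with 50 nM enzyme and 21 mM glutamine in pH 8.6 Tris-acetate, then inorganic phosphate (136 mM) added; 10 min at 37°C; acid quench. Glutamate read by glutamate dehydrogenase/NAD coupling, A340 after 45 min room temperature against NAD-free blank; duplicates. IC50 from fixed-slope inhibitor curve fit.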

[4] = target: T3, full-length wild-type GAC (Δ72 GAC) (Mus musculus, UniProt D3Z7P3); experiment: Recombinant protein assay with full-length wild-type GAC; assay type: biochemical
T3 sequence (D3Z7P3 72-603 isoform D3Z7P3-2): T2 sequence (D3Z7P3 72-603 isoform D3Z7P3-2 F532L) with L461F
In short: as §1

[5] = target: T4, R539L GAC mutant (Mus musculus, UniProt D3Z7P3, R539L); experiment: Recombinant protein assay with R539L GAC mutant; assay type: biochemical; settings: concentrations up to 50 μM
T4 sequence (D3Z7P3 72-603 isoform D3Z7P3-2 R539L): T2 sequence (D3Z7P3 72-603 isoform D3Z7P3-2 F532L) with L461F, R468L
In short: as §1

Row | IC50 ([2]; MDA-MB-231 cell proliferation) | inhibition of mutant [3] | inhibition at 10 µM [1] | inhibition at 25 µM [1] | inhibition at 50 µM [1] | IC50 ([1]; IC50, GAC 50 nM, glutamine 21 mM, phosphate 136 mM, 10 min, fixed slope inhibitor model, shorter GAC construct) | IC50 [4] | inhibition of mutant [5] | IC50 ([2]; Homo sapiens, MDA-MB-231) | SMILES | inhibition of phosphate-activated enzyme [1]
1 | 3 µM |  |  |  |  |  |  |  |  | O=C(Cc1ccccc1)Nc1nnc(CCSCCc2nnc(NC(=O)Cc3ccccc3)s2)s1 [BPTES, reference compound] | able to do so
2 |  | detectable inhibition was not observed | 21 ± 5% | 94 ± 1% | 95 ± 1% | 9.3 µM and ~10 µM | 19 µM | detectable inhibition was not observed | 4.2 µM | CN(C)c1ccc(C2Nc3ccc4ccccc4c3C3=C2C(=O)CC(C)(C)C3)cc1Br (centres unmarked) [compound 968, 5-(3-bromo-4-(dimethylamino)phenyl)-2,2-dimethyl-2,3,5,6-tetrahydrobenzo[a]phenanthridin-4(1H)-one] | unable to inhibit the phosphate-activated enzyme
